Laboratory results reported in ChEMBL document CHEMBL3864187, “Discovery and Characterization of a Peptoid with Antifungal Activity against Cryptococcus neoformans” (ACS Med Chem Lett, 2016).
In brackets after ≈: the same amount, converted by molar mass. Activity calls are given as the source filed them. Where a SMILES comes first, the peptide text is derived from it. [ ]: non-standard residue; d: D form. NFurfurylGly = O=C(O)CNCc1ccco1; Gly(N(CH2)3NH2) = NCCCNCC(=O)O; Nphe = O=C(O)CNCc1ccccc1

How the values were obtained:
[1] = Antifungal activity against Cryptococcus neoformans serotype D ATCC 24067 after 72 hrs by PrestoBlue staining based broth dilution method; assay type: functional, Cryptococcus deneoformans
In short: (§1)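 Standard broth dilution of the synthesized, HPLC-purified peptoid against C. neoformans in a triplicate-sample format with 72 h incubation; MIC is the lowest concentration that inhibits growth.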

Cryptococcus neoformans [2] = test: Antifungal activity against Cryptococcus neoformans serotype A clinical isolate B24 after 72 hrs by PrestoBlue staining based broth dilution method; assay type: functional; conditions: isolate B24, 72 h
In short: (§2)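 Standard broth dilution MIC assay run in triplicate samples with 72 h incubation. The MIC is the lowest concentration inhibiting growth. An IC50 (50% inhibitory concentration) is also derived from the same assay.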

[3] = Cytotoxicity against human HPL1A cells at 6.3 ug/ml measured after 48 hrs by MTT assay; assay type: toxicity, cell-based
In short: (§3)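 Cells were exposed to peptoid across 800 to 3.1 μg/mL. IC50 is defined as the concentration giving 50% growth inhibition. Cytotoxicity was also scored at 6.3 μg/mL within this range.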

[4] = Metabolic stability in human serum assessed as compound degradation at 0.1 mg/mL measured after 48 hrs by RP-HPLC analysis; assay type: ADME
[5] = Cytotoxicity against human HepG2 cells at 6.3 ug/ml measured after 48 hrs by MTT assay; assay type: toxicity, cell-based; conditions: hepg2, 48 h; in short: as §3
[6] = Antifungal activity against Cryptococcus neoformans serotype D clinical isolate AD 12-27 after 72 hrs by PrestoBlue staining based broth dilution method; assay type: functional, Cryptococcus deneoformans; in short: as §2
[7] = Cytotoxicity against human erythrocytes assessed as hemolysis measured after 1 hr by spectrophotometric method; assay type: toxicity, cell-based; conditions: erythrocyte
In short: (§4)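 Human erythrocytes were exposed to peptoid across 800 to 3.1 μg/mL. HC10 is defined as the concentration lysing 10% of erythrocytes. Lysis was also scored at 6.3 μg/mL.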

[8] = Antifungal activity against Cryptococcus neoformans serotype D clinical isolate AD 12-30 after 72 hrs by PrestoBlue staining based broth dilution method; assay type: functional, Cryptococcus deneoformans; in short: as §2
[9] = Selectivity index, ratio of IC50 for mouse NIH/3T3 cells to MIC for Cryptococcus neoformans serotype A H99S
In short: (§5)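 Mammalian toxicity tested at 800 to 3.1 μg/mL. IC50 (50% growth inhibition) was measured in NIH/3T3, HepG2 and HPL1A cells, and HC10 (10% lysis) in human erythrocytes. Each value was divided by the broth-dilution MIC against H99S.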

[10] = Selectivity index, ratio of IC50 for human HPL1A cells to MIC for Cryptococcus neoformans serotype A H99S; in short: as §5
[11] = Cytotoxicity against mouse NIH/3T3 cells measured after 48 hrs by MTT assay; assay type: toxicity, NIH3T3; in short: as §3
[12] = Cytotoxicity against human HPL1A cells measured after 48 hrs by MTT assay; assay type: toxicity, cell-based; in short: as §3
Mus musculus = organism: Mus musculus; test: Cytotoxicity against mouse NIH/3T3 cells at 6.3 ug/ml measured after 48 hrs by MTT assay; assay type: toxicity, cell-based; conditions: nih3t3, 48 h; in short: as §3
Cryptococcus neoformans [13] = test: Fungicidal activity against Cryptococcus neoformans serotype A H99S at =>6.3 ug/mL measured after 72 hrs by broth dilution method; assay type: functional; conditions: Cryptococcus neoformans var. grubii H99S
In short: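 Broth MIC assay over a range of peptoid concentrations with 72 h incubation. Triplicate wells are pooled, washed with PBS to remove drug and spotted onto YPD agar. Fungicidal activity means no colony regrowth; recovery of colonies means fungistatic only.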

[14] = Selectivity index, ratio of IC50 for human HepG2 cells to MIC for Cryptococcus neoformans serotype A H99S; in short: as §5
[15] = Antifungal activity against Cryptococcus neoformans serotype A H99S assessed as inhibition of colony growth measured after 72 hrs by PrestoBlue staining based broth dilution method; assay type: functional, Cryptococcus neoformans var. grubii H99S; conditions: for MIC: Cryptococcus neoformans var. grubii H99S; in short: as §1
[16] = Hemolytic activity against human erythrocytes at 6.3 ug/ml measured after 1 hr by spectrophotometric method; assay type: cell-based; conditions: erythrocyte; in short: as §4
[17] = Selectivity index, ratio of HC10 for human erythrocytes to MIC for Cryptococcus neoformans serotype A H99S; in short: as §5
[18] = Cytotoxicity against human HepG2 cells measured after 48 hrs by MTT assay; assay type: toxicity, cell-based; in short: as §3
Cryptococcus neoformans [19] = test: Antifungal activity against Cryptococcus neoformans serotype A clinical isolate B18 after 72 hrs by PrestoBlue staining based broth dilution method; assay type: functional; conditions: isolate B18, 72 h; in short: as §2

CCCCCCCCCCCCCNCC(=O)N(CCCCN)CC(=O)N(CC(N)=O)Cc1ccco1
IC50 [1]: 3.9 µg/mL (≈ 7.47 µM) | MIC ([1]; Cryptococcus deneoformans): 6.3 µg/mL (≈ 12.1 µM) | IC50 (Cryptococcus neoformans [2]): 10.7 µg/mL (≈ 20.5 µM) | MIC (Cryptococcus neoformans [2]): 12.5 µg/mL (≈ 24 µM) | Activity [3]: Non-Toxic | Stability [4]: Stable | Activity [5]: Non-Toxic | IC50 [6]: 4 µg/mL (≈ 7.67 µM) | MIC ([6]; Cryptococcus deneoformans): 25 µg/mL (≈ 47.9 µM) | HC10 [7]: 68.7 µg/mL | IC50 [8]: 6.9 µg/mL (≈ 13.2 µM) | MIC ([8]; Cryptococcus deneoformans): 25 µg/mL (≈ 47.9 µM) | Selectivity Index [9]: 8 | Selectivity Index [10]: 6 | IC50 at 48 h [11]: 48.6 to 50.3 µg/mL (≈ 93.1 to 96.4 µM) | IC50 at 48 h [12]: 36.3 µg/mL (≈ 69.6 µM) | Activity (Mus musculus): Non-Toxic | Activity (Cryptococcus neoformans [13]): Active | Selectivity Index [14]: 9 | IC50 [15]: 0.68 µg/mL (≈ 1.3 µM) | MIC [15]: 6.3 µg/mL (≈ 12.1 µM) | Activity [16]: Non-Toxic | Selectivity Index [17]: 11 | IC50 at 48 h [18]: 43.6 to 56.2 µg/mL (≈ 83.6 to 108 µM) | IC50 (Cryptococcus neoformans [19]): 12.2 µg/mL (≈ 23.4 µM) | MIC (Cryptococcus neoformans [19]): 25 µg/mL (≈ 47.9 µM)

NCCCN(CC(=O)N(CC(=O)N(CC(N)=O)Cc1ccco1)Cc1ccccc1)C(=O)CN(Cc1ccccc1)C(=O)CNCc1ccccc1 (H-[Nphe][Nphe][Gly(N(CH2)3NH2)][Nphe][NFurfurylGly]-NH2)
MIC [15]: > 200 µg/mL
